The test system of experiment [1] is HCT-116. In words: Antitumor activity against human HCT116 cells harboring KRAS G13D mutant xenografted in NSG mouse assessed as tumor growth inhibition by measuring reduction in tumor weight at 100 mg/kg, ip administered daily for 12 days and measured post-last dose relative to control. The class given is functional. Particulars: HCT-116, ip, 288 h, read-out: TGI. The method in brief: (§1)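 NSG mice, female and male, about 4–8 weeks old, were implanted with 1 × 10⁶ HCT116 cells on both sides of the abdomen. Tumours grew 3–5 days until visible. Compound was given ip daily for 12 days in vehicle containing 10% DMSO and 10% Kolliphor EL (dosing solution 10 mg/mL); control mice received vehicle. Tumour volume was measured daily; tumours were excised and weighed on the last day. Unpaired two-tailed t-test.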
(In general: A xenograft is tissue or cells of one species grown in another, often human tumour cells in immunodeficient mice.)

Experiment [2] concerns HCT-116. The experiment in a line: Inhibition of anchorage-independent cell growth in human HCT116 cells assessed as reduction in colony formation at >=10 uM incubated for 5 days followed by compound re-addition and measured after 9 to 11 days by nitro blue tetrazolium chloride-based soft agar colony formation assay relative to control. The class given is functional. The method in brief: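 HCT116 cells were mixed at 500 cells/mL into 0.3% agar growth layer over a 0.6% agar base layer (McCoy's medium, 10% calf serum). Both layers held inhibitor at 2.5–50 μM final. Wells were run in triplicate at 37 °C. Inhibitor-containing growth layer was added again at day 5. At 9–11 days, nitro blue tetrazolium was added overnight and colonies were imaged and counted.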

Another experiment has as its system NCI-H23. The experiment in a line: Growth inhibition of human NCI-H23 cells after 72 hrs by CellTiter-Blue assay. The class given is functional. The note with it: NCI-H23, 72 h. Background: Alamar Blue is a resazurin reagent that responds to reducing activity.
Experiment [3] deals with T1, NAD-dependent protein deacetylase sirtuin-2 (Homo sapiens) (UniProt Q8IXJ6).
T1 sequence (whole entry): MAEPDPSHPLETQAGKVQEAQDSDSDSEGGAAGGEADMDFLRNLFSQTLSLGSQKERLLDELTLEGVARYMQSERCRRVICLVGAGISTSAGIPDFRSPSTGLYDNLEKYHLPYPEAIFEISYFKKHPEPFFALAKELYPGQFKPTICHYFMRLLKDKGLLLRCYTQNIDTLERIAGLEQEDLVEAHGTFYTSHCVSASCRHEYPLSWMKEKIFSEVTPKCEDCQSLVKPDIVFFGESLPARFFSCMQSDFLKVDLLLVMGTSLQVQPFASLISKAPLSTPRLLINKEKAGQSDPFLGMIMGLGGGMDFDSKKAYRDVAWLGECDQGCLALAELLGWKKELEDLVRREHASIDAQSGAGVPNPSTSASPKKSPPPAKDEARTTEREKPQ
In words: Inhibition of SIRT2 in human HCT116 cells assessed as increase in alpha-tubulin acetylation at 25 uM incubated for 6 hrs by DAPI staining-based laser scanning confocal microscopic analysis. Format: cell-based. The method in brief: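 HCT116 cells were seeded at 400 000 on poly-D-lysine-coated glass-bottom dishes and grown 24 h. Cells were treated with DMSO or inhibitor for 6 h at 37 °C, fixed in ice-cold methanol, and blocked in TBS/0.1% Triton X-100/5% BSA. They were stained with anti-acetyl α-tubulin (1:100, overnight, 4 °C), then Cy3 anti-mouse, and mounted with DAPI. Imaging was by confocal microscopy.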

Experiment [4] deals with HCT-116. The experiment in a line: Antitumor activity against human HCT116 cells harboring KRAS G13D mutant xenografted in NSG mouse assessed as tumor growth inhibition by measuring reduction in tumor weight at 25 mg/kg, ip administered daily for 12 days and measured post-last dose. The class given is functional, organism-based. The method in brief:
as §1

In another experiment the test system is A549. In words: Growth inhibition of human A549 cells after 72 hrs by CellTiter-Blue assay. Format: functional. Particulars: A549, 72 h.
The subject of experiment [5] is HCT-116. The experiment in a line: Antitumor activity against human HCT116 cells harboring KRAS G13D mutant xenografted in NSG mouse assessed as tumor growth inhibition by measuring reduction in tumor volume at 100 mg/kg, ip administered daily for 12 days and measured post-last dose relative to control. The class given is functional. Particulars: HCT-116, ip, 288 h, read-out: TGI. The method in brief: as §1

Experiment [6] concerns the target T2, NAD-dependent protein deacetylase sirtuin-1 (Homo sapiens) (UniProt Q96EB6).
T2 sequence (whole entry): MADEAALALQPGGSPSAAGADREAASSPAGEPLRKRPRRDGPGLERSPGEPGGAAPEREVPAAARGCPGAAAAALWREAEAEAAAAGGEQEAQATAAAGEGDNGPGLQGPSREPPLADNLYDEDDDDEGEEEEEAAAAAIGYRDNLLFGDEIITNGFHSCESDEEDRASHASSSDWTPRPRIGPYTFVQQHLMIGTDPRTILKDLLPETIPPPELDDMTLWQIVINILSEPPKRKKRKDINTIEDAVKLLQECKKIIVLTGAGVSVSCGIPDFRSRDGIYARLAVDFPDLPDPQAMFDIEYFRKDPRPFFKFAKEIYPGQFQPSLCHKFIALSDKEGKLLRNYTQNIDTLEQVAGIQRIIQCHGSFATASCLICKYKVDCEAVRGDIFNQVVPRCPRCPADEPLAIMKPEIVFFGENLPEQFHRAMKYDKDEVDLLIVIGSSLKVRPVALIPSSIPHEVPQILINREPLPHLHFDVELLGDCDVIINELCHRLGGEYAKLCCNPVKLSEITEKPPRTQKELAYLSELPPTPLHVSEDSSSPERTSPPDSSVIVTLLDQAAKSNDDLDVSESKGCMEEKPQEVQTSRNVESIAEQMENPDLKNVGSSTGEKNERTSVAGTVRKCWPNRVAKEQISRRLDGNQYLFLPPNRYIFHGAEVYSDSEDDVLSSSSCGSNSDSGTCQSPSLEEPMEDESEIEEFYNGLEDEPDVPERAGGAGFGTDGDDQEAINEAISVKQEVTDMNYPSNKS
In words: Inhibition of SIRT1 in human HCT116 cells assessed as increase in acetylated p53 K382 level at 25 uM after 6 hrs by Western blot analysis. The class given is cell-based. For orientation: A western blot detects proteins with antibodies after separation by electrophoresis.

For a further experiment, the system named is SW948. In words: Potency index, ratio of TM GI50 to compound GI50 for growth inhibition of human SW948 cells. The class given is functional.
Experiment [7] has as its system HCT-116. In words: Potency index, ratio of TM GI50 to compound GI50 for growth inhibition of human HCT116 cells. The class given is functional.
The next experiment concerns MCF7. In words: Potency index, ratio of TM GI50 to compound GI50 for growth inhibition of human MCF7 cells. The class given is functional.
Experiment [8] concerns the target T3, NAD-dependent protein deacetylase sirtuin-3, mitochondrial (Homo sapiens, UniProt Q9NTG7).
T3 sequence (Q9NTG7 whole entry): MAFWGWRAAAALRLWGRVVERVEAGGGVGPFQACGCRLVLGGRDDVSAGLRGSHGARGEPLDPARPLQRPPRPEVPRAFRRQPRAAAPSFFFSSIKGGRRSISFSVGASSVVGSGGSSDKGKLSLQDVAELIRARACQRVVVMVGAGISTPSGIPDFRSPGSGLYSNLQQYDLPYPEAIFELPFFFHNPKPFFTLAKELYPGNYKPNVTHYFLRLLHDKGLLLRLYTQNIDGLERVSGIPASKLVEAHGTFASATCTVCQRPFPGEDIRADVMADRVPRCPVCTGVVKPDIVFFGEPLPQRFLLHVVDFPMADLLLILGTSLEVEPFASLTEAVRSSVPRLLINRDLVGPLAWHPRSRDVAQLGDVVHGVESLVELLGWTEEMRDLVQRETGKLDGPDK
In words: Inhibition of human SIRT3 assessed as reduction in deacetylase activity using acetylated H3K9 as substrate preincubated for 15 mins followed by substrate addition and measured after 15 mins by UV-HPLC analysis.

SMILES strings stand for the structures. Activity calls are given as the source filed them. The rule behind the calls is not given here.

By GI50 is commonly meant the concentration giving 50% growth inhibition. Low values mean more potent growth inhibition, high ones less potent growth inhibition. With `CCCCCCCCNC(=S)NCCCC[C@H](NC(=O)OCc1ccccc1)C(=O)Nc1ccccc1`, the inhibition in vivo at 100 mg/kg in the experiment with HCT-116 [1] worked out at 78%; in the experiment with HCT-116 [5], 80%. Further, the “growth inhibition (GI)” value in the experiment with HCT-116 [2] was found to be 100%. The GI50 was found to be 35.8 µM in the experiment on NCI-H23 and 20.8 µM in the experiment with A549. For the same compound, in experiment [3], the inhibition entry was “Active”. Besides, the TGI entry with HCT-116 [4] was “inactive”. Besides, the inhibition entry in [6] was “inactive”.
The IC50 is the point on the concentration scale where inhibition reaches its midpoint. Take `CCCCCCCCCCNC(=S)NCCCC[C@H](NC(=O)OCc1ccccc1)C(=O)Nc1ccccc1`: the results for the inhibition in vivo at 100 mg/kg in the experiment with HCT-116 [1] and in the experiment with HCT-116 [5] were 49% and 37%, respectively. In addition, the “growth inhibition (GI)” value with HCT-116 [2] stood at 100%. Moreover, the results for the GI50 in the experiment with NCI-H23 and in the experiment with A549 were 15.6 µM and 9 µM, respectively. The RatioGI50 with SW948, in the experiment with HCT-116 [7] and in the experiment on MCF7 was 2 each time. For the same compound, in [3], the inhibition entry is “Active”. The inhibition entry in experiment [6] is “inactive”. In experiment [8], the IC50 is above 200 µM.

The values are drawn from ChEMBL document CHEMBL4433206, “Novel Lysine-Based Thioureas as Mechanism-Based Inhibitors of Sirtuin 2 (SIRT2) with Anticancer Activity in a Colorectal Cancer Murine Model” (J Med Chem, 2019).
